Data published in PMC6720533 (Biomolecules & Therapeutics, 2019).

Key:
recombinant human CK2α1 = recombinant human CK2α1 (Homo sapiens, UniProt P68400); test: CK2 kinase activity assay; type: biochemical; conditions: 60 min
How it was run: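 Recombinant human CK2α1 (50 ng) was incubated with 2.5 μg CK2α1 substrate, 10 μM ATP, and test compound, reference inhibitor or DMSO for 60 min at room temperature. ADP-Glo reagent stopped the reaction and depleted remaining ATP. Detection reagent then converted ADP to ATP for luciferase/luciferin luminescence, which tracks the ADP formed as the measure of kinase activity.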

p70S6K = p70S6K (Homo sapiens, UniProt P23443); test: Kinase activity screening; type: biochemical; conditions: FX-9 at 2.5 μM, ATP at Km (15 μM)
How it was run: (§1)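 Radiometric kinase-panel screen of 58 human kinases, measuring substrate phosphorylation. […] Activity is given as % of the mean positive-control kinase activity (100%). Below 30% counts as a strong hit, 30–70% as a partial hit, and above 70% as no hit.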

DRAK1 = DRAK1 (Homo sapiens, UniProt Q9UEE5); test: Kinase activity screening; type: biochemical; conditions: FX-9 at 2.5 μM, ATP at Km (10 μM)
How it was run: (§2)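 Radiometric substrate-phosphorylation screen covering a panel of 58 human kinases run by a contract service. […] Activity is given as a percentage of mean activity in positive control samples (100%). Values <30% were scored strong hits, 30–70% partial hits and >70% no hit.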

Jurkat cells = test: Apoptosis, Annexin V FITC / propidium iodide flow cytometry; type: cell-based, human; conditions: 5 μM, 72 h, DMSO 18.7%
MSK2 = MSK2 (Homo sapiens, UniProt O75676); test: Kinase activity screening; type: biochemical; conditions: FX-9 at 2.5 μM, ATP at Km (45 μM)
How it was run: as §2

CDK1/cyclinB = CDK1/cyclinB (Homo sapiens, UniProt P06493); test: Kinase activity screening; type: biochemical; conditions: FX-9 at 2.5 μM, ATP at Km (45 μM)
How it was run: as §2

Lyn = Lyn (Homo sapiens, UniProt P07948); test: Kinase activity screening; type: biochemical; conditions: FX-9 at 2.5 μM, ATP at Km (70 μM)
How it was run: as §2

c-RAF = c-RAF (Homo sapiens, UniProt P04049); test: Kinase activity screening; type: biochemical; conditions: FX-9 at 2.5 μM, ATP at Km (120 μM)
How it was run: as §1

TAK1 = TAK1 (Homo sapiens, UniProt O43318); test: Kinase activity screening; type: biochemical; conditions: FX-9 at 2.5 μM, ATP at Km (45 μM)
How it was run: as §1

MST1 = MST1 (Homo sapiens, UniProt Q13043); test: Kinase activity screening; type: biochemical; conditions: FX-9 at 2.5 μM, ATP at Km (90 μM)
How it was run: as §2

CEM cells [1] = test: Proliferation, viable cell count by trypan blue exclusion; type: cell-based, human; conditions: 72 h
How it was run: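 Human B-ALL (SEM, RS4;11) and T-ALL (Jurkat, CEM) lines were grown with 10% heat-inactivated FBS and penicillin/streptomycin at 37°C, 5% CO2. Cells took test compound at 0.1–5.0 μM (methods: 0.5–5.0 μM) or DMSO for up to 72 h. Viable cells were counted by trypan blue exclusion and expressed relative to control (100%). IC50 came from three separate experiments, each in triplicate.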

CEM cells [2] = test: Cell morphology, May Grünwald Giemsa staining; type: cell-based, human; conditions: 2.5 μM, 48 h
CK1γ1 = CK1γ1 (Homo sapiens, UniProt Q9HCP0); test: Kinase activity screening; type: biochemical; conditions: FX-9 at 2.5 μM, ATP at Km (15 μM)
How it was run: as §2

PKCθ = PKCθ (Homo sapiens, UniProt Q04759); test: Kinase activity screening; type: biochemical; conditions: FX-9 at 2.5 μM, ATP at Km (15 μM)
How it was run: as §1

ROCK-I = ROCK-I (Homo sapiens, UniProt Q13464); test: Kinase activity screening; type: biochemical; conditions: FX-9 at 2.5 μM, ATP at Km (70 μM)
How it was run: as §1

PKBα = PKBα (Homo sapiens, UniProt P31749); test: Kinase activity screening; type: biochemical; conditions: FX-9 at 2.5 μM, ATP at Km (155 μM)
How it was run: as §2

LOK = LOK (Homo sapiens, UniProt O94804); test: Kinase activity screening; type: biochemical; conditions: FX-9 at 2.5 μM, ATP at Km (120 μM)
How it was run: as §2

CDK7/cyclinH/MAT1 = CDK7/cyclinH/MAT1 (Homo sapiens, UniProt P50613); test: Kinase activity screening; type: biochemical; conditions: FX-9 at 2.5 μM, ATP at Km (90 μM)
How it was run: as §2

GSK3β = GSK3β (Homo sapiens, UniProt P49841); test: Kinase activity screening; type: biochemical; conditions: FX-9 at 2.5 μM, ATP at Km (15 μM)
How it was run: as §2

PKG1α = PKG1α (Homo sapiens, UniProt Q13976); test: Kinase activity screening; type: biochemical; conditions: FX-9 at 2.5 μM, ATP at Km (90 μM)
How it was run: as §1

SAPK2a = SAPK2a (Homo sapiens, UniProt Q16539); test: Kinase activity screening; type: biochemical; conditions: FX-9 at 2.5 μM, ATP at Km (90 μM)
How it was run: as §1

ASK1 = ASK1 (Homo sapiens, UniProt Q99683); test: Kinase activity screening; type: biochemical; conditions: FX-9 at 2.5 μM, ATP at Km (200 μM)
How it was run: as §2

JAK2 = JAK2 (Homo sapiens, UniProt O60674); test: Kinase activity screening; type: biochemical; conditions: FX-9 at 2.5 μM, ATP at Km (45 μM)
How it was run: as §2

pERK = test: Western blot, RS4; type: cell-based, human; conditions: RS4;11, 2.5 μM or 5.0 μM, 48 h
How it was run: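 SEM or RS4;11 cells took DMSO, 2.5 or 5.0 μM test compound for 48 h. Cells (1–5×10^6) were lysed in RIPA buffer with sonication, run on SDS gels, blotted to PVDF and imaged by near-infrared fluorescence. Bands were normalised to GAPDH, and the phospho/total protein ratio was set relative to DMSO control (=1).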

CK2α2 = CK2α2 (Homo sapiens, UniProt P19784); test: Kinase activity screening; type: biochemical; conditions: FX-9 at 2.5 μM, ATP at Km (10 μM)
How it was run: as §2

ALK = ALK (Homo sapiens, UniProt Q9UM73); test: Kinase activity screening; type: biochemical; conditions: FX-9 at 2.5 μM, ATP at Km (200 μM)
How it was run: as §2

AMPKα1 = AMPKα1 (Homo sapiens, UniProt Q13131); test: Kinase activity screening; type: biochemical; conditions: FX-9 at 2.5 μM, ATP at Km (45 μM)
How it was run: as §2

CEM cells [3] = test: Apoptosis, Annexin V FITC / propidium iodide flow cytometry; type: cell-based, human; conditions: 5 μM, 72 h, DMSO 7.3%
Fyn = Fyn (Homo sapiens, UniProt P06241); test: Kinase activity screening; type: biochemical; conditions: FX-9 at 2.5 μM, ATP at Km (70 μM)
How it was run: as §2

eEF-2K = eEF-2K (Homo sapiens, UniProt O00418); test: Kinase activity screening; type: biochemical; conditions: FX-9 at 2.5 μM, ATP at Km (15 μM)
How it was run: as §1

Sequence of recombinant human CK2α1 (P68400 whole entry): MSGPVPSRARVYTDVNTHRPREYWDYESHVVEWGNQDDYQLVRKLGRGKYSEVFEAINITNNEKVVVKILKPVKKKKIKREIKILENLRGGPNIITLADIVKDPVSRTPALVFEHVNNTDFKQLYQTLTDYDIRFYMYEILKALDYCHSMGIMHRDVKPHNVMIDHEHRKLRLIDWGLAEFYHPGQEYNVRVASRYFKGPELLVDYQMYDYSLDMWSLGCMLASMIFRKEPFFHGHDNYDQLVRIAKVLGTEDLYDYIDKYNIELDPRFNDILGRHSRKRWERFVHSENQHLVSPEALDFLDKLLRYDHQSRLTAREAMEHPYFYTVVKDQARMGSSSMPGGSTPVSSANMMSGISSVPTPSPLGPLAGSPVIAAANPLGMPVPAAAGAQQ
Sequence of GSK3β (P49841 whole entry): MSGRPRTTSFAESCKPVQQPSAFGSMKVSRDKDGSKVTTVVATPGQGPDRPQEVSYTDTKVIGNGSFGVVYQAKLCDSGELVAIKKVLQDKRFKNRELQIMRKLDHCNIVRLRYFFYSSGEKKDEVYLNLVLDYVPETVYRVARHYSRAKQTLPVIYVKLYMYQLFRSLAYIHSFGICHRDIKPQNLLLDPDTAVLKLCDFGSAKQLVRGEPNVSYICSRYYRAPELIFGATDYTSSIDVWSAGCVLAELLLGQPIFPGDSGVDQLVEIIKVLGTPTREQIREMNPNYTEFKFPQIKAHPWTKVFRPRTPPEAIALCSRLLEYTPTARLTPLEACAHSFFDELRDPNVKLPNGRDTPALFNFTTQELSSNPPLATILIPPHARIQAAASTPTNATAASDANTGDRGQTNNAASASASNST
Sequence of CK2α2 (P19784 whole entry): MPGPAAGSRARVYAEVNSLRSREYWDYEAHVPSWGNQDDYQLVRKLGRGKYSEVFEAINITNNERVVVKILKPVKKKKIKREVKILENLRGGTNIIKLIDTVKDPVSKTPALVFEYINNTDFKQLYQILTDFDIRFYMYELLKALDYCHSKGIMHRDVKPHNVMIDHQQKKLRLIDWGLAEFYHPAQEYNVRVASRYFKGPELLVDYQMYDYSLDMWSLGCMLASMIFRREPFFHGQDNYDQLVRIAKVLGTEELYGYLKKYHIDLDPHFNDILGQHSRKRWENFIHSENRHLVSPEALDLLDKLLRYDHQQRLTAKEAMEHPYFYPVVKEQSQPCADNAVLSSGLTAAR
Sequence of PKBα (P31749 whole entry): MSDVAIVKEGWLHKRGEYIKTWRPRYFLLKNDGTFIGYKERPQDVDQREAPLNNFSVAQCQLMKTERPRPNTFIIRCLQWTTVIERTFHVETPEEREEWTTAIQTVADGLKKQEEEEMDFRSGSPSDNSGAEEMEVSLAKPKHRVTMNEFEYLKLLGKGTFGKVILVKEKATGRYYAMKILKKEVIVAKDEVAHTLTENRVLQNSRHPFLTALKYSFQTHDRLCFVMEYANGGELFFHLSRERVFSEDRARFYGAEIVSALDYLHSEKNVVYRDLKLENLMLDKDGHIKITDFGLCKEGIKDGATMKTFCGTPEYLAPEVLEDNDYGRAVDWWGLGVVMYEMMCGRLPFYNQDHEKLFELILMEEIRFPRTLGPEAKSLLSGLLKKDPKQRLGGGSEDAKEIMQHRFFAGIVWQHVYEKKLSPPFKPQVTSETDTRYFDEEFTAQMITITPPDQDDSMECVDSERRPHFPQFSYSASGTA
Sequence of CDK7/cyclinH/MAT1 (P50613 whole entry): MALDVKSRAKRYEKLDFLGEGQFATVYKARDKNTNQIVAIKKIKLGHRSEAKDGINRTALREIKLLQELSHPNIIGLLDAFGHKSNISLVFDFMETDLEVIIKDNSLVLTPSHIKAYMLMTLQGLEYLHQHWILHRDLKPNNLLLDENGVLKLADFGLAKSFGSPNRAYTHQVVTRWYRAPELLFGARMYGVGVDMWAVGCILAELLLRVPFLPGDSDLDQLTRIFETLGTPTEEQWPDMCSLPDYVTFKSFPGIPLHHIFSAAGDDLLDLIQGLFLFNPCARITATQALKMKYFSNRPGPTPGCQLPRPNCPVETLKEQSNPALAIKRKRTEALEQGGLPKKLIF
Sequence of CDK7/cyclinH/MAT1 (P51946 whole entry partner): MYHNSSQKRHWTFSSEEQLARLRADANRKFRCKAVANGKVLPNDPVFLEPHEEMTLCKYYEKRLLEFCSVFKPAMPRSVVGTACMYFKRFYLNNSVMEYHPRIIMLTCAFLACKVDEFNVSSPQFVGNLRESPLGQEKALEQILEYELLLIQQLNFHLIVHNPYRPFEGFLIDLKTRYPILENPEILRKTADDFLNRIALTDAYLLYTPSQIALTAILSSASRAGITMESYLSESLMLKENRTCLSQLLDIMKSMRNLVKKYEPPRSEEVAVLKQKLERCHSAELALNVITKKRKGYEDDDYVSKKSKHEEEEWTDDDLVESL
Sequence of CDK7/cyclinH/MAT1 (P51948 whole entry partner): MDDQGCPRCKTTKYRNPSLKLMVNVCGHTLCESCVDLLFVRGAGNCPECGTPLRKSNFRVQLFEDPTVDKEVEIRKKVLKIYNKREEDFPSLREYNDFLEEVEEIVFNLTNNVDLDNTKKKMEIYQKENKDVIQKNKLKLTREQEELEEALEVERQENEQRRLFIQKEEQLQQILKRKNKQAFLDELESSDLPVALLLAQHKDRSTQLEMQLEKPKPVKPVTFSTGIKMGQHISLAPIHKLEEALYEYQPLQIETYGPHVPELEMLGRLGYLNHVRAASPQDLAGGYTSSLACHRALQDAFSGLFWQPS
Sequence of MST1 (Q13043 whole entry): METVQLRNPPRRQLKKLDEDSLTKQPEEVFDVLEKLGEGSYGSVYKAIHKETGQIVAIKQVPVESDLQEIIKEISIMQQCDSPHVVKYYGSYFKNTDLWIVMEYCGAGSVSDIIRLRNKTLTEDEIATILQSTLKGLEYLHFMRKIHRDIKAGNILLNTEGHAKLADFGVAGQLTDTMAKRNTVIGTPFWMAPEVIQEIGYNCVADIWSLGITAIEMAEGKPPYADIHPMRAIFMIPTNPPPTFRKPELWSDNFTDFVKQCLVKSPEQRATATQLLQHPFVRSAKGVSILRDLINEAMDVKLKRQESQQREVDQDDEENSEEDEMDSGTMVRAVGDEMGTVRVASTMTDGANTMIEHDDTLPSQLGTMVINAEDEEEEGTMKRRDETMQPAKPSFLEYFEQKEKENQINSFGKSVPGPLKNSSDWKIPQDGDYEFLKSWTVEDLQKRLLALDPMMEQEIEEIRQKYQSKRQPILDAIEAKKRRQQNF
Sequence of MSK2 (O75676 whole entry): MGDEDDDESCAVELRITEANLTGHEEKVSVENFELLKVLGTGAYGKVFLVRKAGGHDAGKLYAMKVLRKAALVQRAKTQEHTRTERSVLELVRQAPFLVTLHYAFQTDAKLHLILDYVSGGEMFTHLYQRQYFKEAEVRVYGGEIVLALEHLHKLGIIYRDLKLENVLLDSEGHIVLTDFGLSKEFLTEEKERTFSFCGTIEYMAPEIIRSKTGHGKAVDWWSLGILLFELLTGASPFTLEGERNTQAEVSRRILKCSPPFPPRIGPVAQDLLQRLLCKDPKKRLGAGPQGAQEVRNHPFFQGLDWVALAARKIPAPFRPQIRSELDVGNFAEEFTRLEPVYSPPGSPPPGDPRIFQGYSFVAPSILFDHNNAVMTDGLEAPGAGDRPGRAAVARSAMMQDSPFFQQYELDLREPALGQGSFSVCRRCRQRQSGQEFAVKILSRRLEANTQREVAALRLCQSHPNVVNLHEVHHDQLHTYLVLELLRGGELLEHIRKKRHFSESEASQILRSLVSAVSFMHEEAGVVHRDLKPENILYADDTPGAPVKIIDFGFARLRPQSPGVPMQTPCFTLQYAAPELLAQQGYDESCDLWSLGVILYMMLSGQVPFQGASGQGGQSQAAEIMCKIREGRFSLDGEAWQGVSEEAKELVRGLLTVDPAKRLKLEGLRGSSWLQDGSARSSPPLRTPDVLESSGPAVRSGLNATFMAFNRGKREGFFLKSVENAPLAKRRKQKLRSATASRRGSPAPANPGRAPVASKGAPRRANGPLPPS
Sequence of LOK (O94804 whole entry): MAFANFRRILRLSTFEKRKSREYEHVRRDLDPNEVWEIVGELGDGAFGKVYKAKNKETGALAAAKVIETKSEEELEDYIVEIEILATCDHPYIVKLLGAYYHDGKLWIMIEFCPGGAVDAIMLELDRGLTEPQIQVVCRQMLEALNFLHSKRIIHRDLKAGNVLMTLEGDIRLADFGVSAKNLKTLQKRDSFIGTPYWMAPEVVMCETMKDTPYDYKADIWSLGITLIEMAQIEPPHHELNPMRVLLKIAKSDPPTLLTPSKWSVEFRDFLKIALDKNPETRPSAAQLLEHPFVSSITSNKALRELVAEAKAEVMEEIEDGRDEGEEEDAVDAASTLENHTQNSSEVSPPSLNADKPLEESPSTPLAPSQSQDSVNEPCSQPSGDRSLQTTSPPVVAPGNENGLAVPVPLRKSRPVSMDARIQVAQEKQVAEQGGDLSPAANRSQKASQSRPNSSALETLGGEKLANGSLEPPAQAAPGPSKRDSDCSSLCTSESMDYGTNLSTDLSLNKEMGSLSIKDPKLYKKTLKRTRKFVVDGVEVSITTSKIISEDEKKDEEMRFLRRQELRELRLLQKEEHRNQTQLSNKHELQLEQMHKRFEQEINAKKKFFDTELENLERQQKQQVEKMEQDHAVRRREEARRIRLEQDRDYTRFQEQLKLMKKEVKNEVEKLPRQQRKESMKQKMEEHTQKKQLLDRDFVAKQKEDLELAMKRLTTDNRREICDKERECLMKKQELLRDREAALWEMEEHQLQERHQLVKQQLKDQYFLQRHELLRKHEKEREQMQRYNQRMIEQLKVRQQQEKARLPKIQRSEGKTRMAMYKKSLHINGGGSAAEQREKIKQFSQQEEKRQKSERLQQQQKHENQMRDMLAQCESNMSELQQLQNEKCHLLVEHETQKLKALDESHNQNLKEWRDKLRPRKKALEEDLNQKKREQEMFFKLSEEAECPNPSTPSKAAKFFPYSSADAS

## Cc1ccc(-c2cc3ccccc3c(N)n2)cc1 [FX-9, 3-(p-Tolyl)isoquinolin-1-amine]
Recombinant human CK2α1; 10 μM FX-9, 10 μM ATP
  CK2 enzyme activity: not changed significantly
Recombinant human CK2α1; increasing concentrations, 10 μM ATP
  CK2 enzyme activity: No changes of CK2 enzyme activity
p70S6K
  Kinase activity (% control): 85 % control
DRAK1
  Kinase activity (% control): 81 % control
Jurkat cells
  Apoptosis (total of early apoptotic and late apoptotic and necrotic cells): 48.7%
MSK2
  Kinase activity (% control): 89 % control
CDK1/cyclinB
  Kinase activity (% control): 97 % control
Lyn
  Kinase activity (% control): 87 % control
c-RAF
  Kinase activity (% control): 92 % control
TAK1
  Kinase activity (% control): 87 % control
MST1
  Kinase activity (% control): 87 % control
CEM cells [1]; CEM, 2.5 μM
  Proliferation compared to control cells (100%): 24.1%
CEM cells [1]; Homo sapiens, CCRF-CEM, read-out: IC50 based on proliferation
  IC50: 1940 ± 30 nM
CEM cells [2]
  cellular morphology (light microscopy): Extensive cytoplasmic vacuolization, karyopyknosis, and karyolysis
CK1γ1
  Kinase activity (% control): 98 % control
PKCθ
  Kinase activity (% control): 96 % control
ROCK-I
  Kinase activity (% control): 93 % control
PKBα
  Kinase activity (% control): 98 % control
LOK
  Kinase activity (% control): 101 % control
CDK7/cyclinH/MAT1
  Kinase activity (% control): 91 % control
GSK3β
  Kinase activity (% control): 88 % control
PKG1α
  Kinase activity (% control): 98 % control
SAPK2a
  Kinase activity (% control): 98 % control
ASK1
  Kinase activity (% control): 101 % control
JAK2
  Kinase activity (% control): 111 % control
pERK
  pERK level (western blot): dose dependent increase
CK2α2
  Kinase activity (% control): 95 % control
ALK
  Kinase activity (% control): 112 % control
AMPKα1
  Kinase activity (% control): 98 % control
CEM cells [3]
  Apoptosis (total of early apoptotic and late apoptotic and necrotic cells): 90.4%
Fyn
  Kinase activity (% control): 97 % control
eEF-2K
  Kinase activity (% control): 86 % control
